The source of these data is ChEMBL document CHEMBL1146076, “Identification of potent and selective inhibitors of PDGF receptor autophosphorylation” (J Med Chem, 2006).

SMILES strings stand for the structures.

Platelet-derived growth factor receptor alpha, sequence (P16234 whole entry): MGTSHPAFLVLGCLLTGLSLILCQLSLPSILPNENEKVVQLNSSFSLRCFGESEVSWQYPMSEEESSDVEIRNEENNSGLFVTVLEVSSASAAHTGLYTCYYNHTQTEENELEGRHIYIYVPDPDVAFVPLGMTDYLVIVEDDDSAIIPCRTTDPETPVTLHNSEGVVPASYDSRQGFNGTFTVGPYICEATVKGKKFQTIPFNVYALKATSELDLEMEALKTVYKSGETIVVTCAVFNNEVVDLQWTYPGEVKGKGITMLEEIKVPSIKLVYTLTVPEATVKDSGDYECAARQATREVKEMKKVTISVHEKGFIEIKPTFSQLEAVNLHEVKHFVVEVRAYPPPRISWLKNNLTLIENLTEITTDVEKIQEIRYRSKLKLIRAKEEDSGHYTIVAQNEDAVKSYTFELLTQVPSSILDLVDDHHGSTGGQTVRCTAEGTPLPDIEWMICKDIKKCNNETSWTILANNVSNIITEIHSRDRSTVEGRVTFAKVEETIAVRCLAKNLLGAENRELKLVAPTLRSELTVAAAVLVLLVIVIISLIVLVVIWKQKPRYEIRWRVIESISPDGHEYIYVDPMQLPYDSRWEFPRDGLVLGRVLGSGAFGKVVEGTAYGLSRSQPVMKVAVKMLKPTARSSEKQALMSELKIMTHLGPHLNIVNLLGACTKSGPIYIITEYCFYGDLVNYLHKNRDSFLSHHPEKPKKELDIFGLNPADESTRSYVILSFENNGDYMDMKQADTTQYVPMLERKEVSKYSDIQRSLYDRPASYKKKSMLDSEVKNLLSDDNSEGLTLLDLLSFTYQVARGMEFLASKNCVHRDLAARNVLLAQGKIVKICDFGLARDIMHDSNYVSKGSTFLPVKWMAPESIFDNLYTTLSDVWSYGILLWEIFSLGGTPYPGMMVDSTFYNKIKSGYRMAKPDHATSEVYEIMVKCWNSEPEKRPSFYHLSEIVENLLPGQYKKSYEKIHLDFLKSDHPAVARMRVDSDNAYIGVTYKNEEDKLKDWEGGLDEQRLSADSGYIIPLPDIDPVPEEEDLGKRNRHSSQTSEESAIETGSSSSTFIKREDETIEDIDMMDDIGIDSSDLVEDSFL
Mast/stem cell growth factor receptor Kit, sequence (P10721 whole entry): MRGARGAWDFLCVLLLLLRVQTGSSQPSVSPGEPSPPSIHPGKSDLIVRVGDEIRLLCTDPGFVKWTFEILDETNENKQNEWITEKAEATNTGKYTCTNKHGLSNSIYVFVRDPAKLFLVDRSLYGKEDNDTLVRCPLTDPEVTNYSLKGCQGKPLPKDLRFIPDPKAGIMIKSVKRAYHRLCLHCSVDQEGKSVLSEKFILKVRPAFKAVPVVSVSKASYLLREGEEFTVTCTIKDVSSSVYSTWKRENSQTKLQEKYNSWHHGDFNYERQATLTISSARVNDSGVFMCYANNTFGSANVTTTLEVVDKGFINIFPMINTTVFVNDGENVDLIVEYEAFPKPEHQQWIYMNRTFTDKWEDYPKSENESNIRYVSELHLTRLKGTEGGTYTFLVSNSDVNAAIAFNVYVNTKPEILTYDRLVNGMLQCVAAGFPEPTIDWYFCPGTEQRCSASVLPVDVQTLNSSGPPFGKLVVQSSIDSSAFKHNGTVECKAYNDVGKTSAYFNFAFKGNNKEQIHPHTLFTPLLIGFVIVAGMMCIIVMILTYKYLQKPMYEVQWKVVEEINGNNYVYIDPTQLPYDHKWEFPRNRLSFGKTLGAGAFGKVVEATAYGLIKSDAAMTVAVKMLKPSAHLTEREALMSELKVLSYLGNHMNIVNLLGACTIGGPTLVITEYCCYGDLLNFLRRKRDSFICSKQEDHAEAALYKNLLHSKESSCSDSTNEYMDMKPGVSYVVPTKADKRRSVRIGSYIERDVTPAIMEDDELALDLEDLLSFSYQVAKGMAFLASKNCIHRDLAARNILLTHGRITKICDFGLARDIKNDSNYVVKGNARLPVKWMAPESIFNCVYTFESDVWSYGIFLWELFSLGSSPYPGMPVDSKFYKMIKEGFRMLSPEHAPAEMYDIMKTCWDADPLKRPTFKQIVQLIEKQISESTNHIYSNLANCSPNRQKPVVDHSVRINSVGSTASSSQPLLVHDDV

One assay has as its target Platelet-derived growth factor receptor alpha (Homo sapiens, UniProt P16234). The assay can be described thus: Inhibition of PDGFR alpha phosphorylation in G292 cell. The format is functional, cell-based. The gist of the method:
(§1)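 Cell-based ELISA on intact cells: PDGFR-α in G292 cells, c-kit in M07e cells, both quiesced in 0.1% FBS medium. Serial compound concentrations were added for 1 h at 37 °C, then 50 ng/mL PDGF-AA (G292) or SCF (M07e) was added. Lysates were captured on anti-phosphotyrosine (PY-20) plates overnight at 4 °C. Detection used anti-PDGFR-α or anti-c-kit plus HRP, read at A450. IC50 is the mean of two tests.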
On to `COc1cc2nccc(Oc3ccc(NC(=S)NC(=O)c4ccccc4)cc3)c2cc1OC`, for which the IC50 was 8 nM. As to `COc1cc2ncnc(Oc3ccc(NC(=O)NC4CCCCC4)cc3)c2cc1OC`, the IC50 is 7 nM. Still for that read-out and setting: under `COc1cc2nccc(Oc3ccc(NC(=S)NC(=O)C4CCCCC4)cc3)c2cc1OC` stands 15 nM. Still for that read-out and setting: under `COc1cc2nccc(Oc3ccc(NC(=O)NC4CCCCC4)cc3)c2cc1OC` stands 12 nM. The same measure, in the same setting: under `COc1cc2nccc(Oc3ccc(NC(=O)Oc4ccccc4)cc3)c2cc1OC` stands 5 nM; under `COc1cc2nccc(Oc3ccc(NC(=S)NC4CCCCC4)cc3)c2cc1OC`, 40 nM. Take `COc1cc2ncnc(Oc3ccc(NC(=S)NCc4ccccc4)cc3)c2cc1OC`: the concentration for half-maximal inhibition (IC50) stood at 46 nM. Compound `COc1cc2nccc(Oc3ccc(NC(=O)NCCC4CCCCC4)cc3)c2cc1OC` gave an IC50 of 6 nM. As to `COc1cc2nccc(Oc3ccc(NC(=O)OCCC4CCCCC4)cc3)c2cc1OC`, half-maximal inhibition (IC50) required 18 nM. Same read-out and setting: under `COc1cc2ncnc(Oc3ccc(NC(=O)NCCC4CCCCC4)cc3)c2cc1OC` stands 9 nM; under `COc1cc2nccc(Oc3ccc(NC(=S)NC(=O)c4ccccc4Cl)cc3)c2cc1OC`, 5 nM. As to `COc1cc2ncnc(Oc3ccc(NC(=S)NCC4CCCCC4)cc3)c2cc1OC`, inhibition was half-maximal at 37 nM (IC50).

The target of the next assay is Mast/stem cell growth factor receptor Kit (Homo sapiens, UniProt P10721). The assay can be described thus: Inhibition of c-kit receptor phosphorylation in M07e cell. The class given is functional, cell-based. Summed up:
as §1
`COc1cc2ncnc(Oc3ccc(NC(=O)NC4CCCCC4)cc3)c2cc1OC`: the IC50 was found to be 27 nM.

The compound `COc1cc2nccc(Oc3ccc(NC(=O)NC4CCCCC4)cc3)c2cc1OC` displayed a concentration for half-maximal inhibition (IC50) of 22 nM. On the same count and under the same terms, under `COc1cc2nccc(Oc3ccc(NC(=S)NC4CCCCC4)cc3)c2cc1OC` stands 69 nM; under `COc1cc2ncnc(Oc3ccc(NC(=S)NCc4ccccc4)cc3)c2cc1OC`, 303 nM; under `COc1cc2nccc(Oc3ccc(NC(=O)NCCC4CCCCC4)cc3)c2cc1OC`, below 30 nM. The same measure, in the same setting: under `COc1cc2nccc(Oc3ccc(NC(=O)OCCC4CCCCC4)cc3)c2cc1OC` stands 80 nM; under `COc1cc2ncnc(Oc3ccc(NC(=O)NCCC4CCCCC4)cc3)c2cc1OC`, below 30 nM; under `COc1cc2ncnc(Oc3ccc(NC(=S)NCC4CCCCC4)cc3)c2cc1OC`, 153 nM.

The term IC50 denotes the concentration needed to halve the response being measured.
